Bioassay records as filed in PubChem.
Shown is part of a subset that was picked to be rich in hits.
Insulin prom act = TRM-6 insulin promoter activation; activation, % at 2 µM; TRM-6 cells, insulin promoter eGFP reporter, imaging; plate-scaled: unstimulated 0, stimulated control 100; actives 0.81% (n = 130,000);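 active means activation at 2 µM above a set limit, confirmed on inspection of the cell images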;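 further: share of cells whose green reporter signal exceeds an intensity cutoff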
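Test system: human fetal islet-derived TRM-6 cells with tamoxifen-inducible insulin promoter–eGFP reporter; schedule: overnight tamoxifen, then two-day compound incubation at 37 °C; measured by: high-content imaging of fixed cells with Hoechst nuclear stain; evaluation: percent cells above green-intensity threshold, converted to percent activation versus plate controls; control set: stimulated and unstimulated wells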
Numbers without * were called inactive; [ ] = dose if it differs, or a comment.

SMILES	Insulin prom act
COC(=O)C(CCSC)NC(=O)CNS(=O)(=O)c1ccc(Cl)cc1 (centres undefined)	0.0
COC(=O)C1=C(C)N(Cc2ccco2)C(=O)N[C@H]1c1cccc(C(F)(F)F)c1	-4.5
CCN(CC)c1ccc(/C=C(/C#N)c2nc3ccc(C)cc3[nH]2)c(OC(C)C)c1	244.8*
CCc1nnc(NS(=O)(=O)c2ccc(NC(=O)/C=C/c3ccc(OC)cc3OC)cc2)s1	3.3
c1ccc(Oc2ccc(-c3ccnc4ncnn34)cc2)cc1	397.1*
CCc1ccc(C(=O)COC(=O)c2n[nH]c3ccccc23)cc1	0.0
N#CCCN(Cc1cccnc1)C(=S)Nc1ccc(OC(F)F)cc1	109.1
CN(C)S(=O)(=O)c1ccc(Cl)c(NC(=O)c2ccncc2)c1	0.0
COc1ccc(C2(NC(C)=O)CCN(C(=O)c3cccs3)CC2)cc1	288.6
COc1ccc(N2C(=O)CC(N3CCOCC3)C2=O)cc1 (centres undefined)	0.0
Cc1ccccc1-c1noc(-c2cccs2)n1	-80.0
O=C(NC1(C(F)(F)F)OCCO1)c1ccc(F)cc1	-78.6
COc1cccc(C(=O)NC(=S)Nc2ccc(N(C)C)cc2)c1	-8.8
Cc1ccc2nc(-c3ccccc3)nc(SC(C)C(=O)NCc3cccs3)c2c1 (centres undefined)	-7.1
O=C1/C(=C/c2ccc(N3CCCC3)cc2)NC(=S)N1C1CC1	185.7*
CCc1nc2ccccc2c2nc3ccccc3n12	-6.5
Cc1nn(-c2ccccc2)c2c1C1(C(=O)N(C)c3ccccc31)C(C#N)=C(N)O2 (centres undefined)	-17.5
CCOC(=O)c1ccc(NC(=O)Nc2ccc3c(c2)OCCO3)cc1	-2.8
O=C(O)C1=C(C(=O)Nc2cccc(C(F)(F)F)c2)CCCC1	7.1
Cc1nnc(NC(=O)CSc2nnc(Cc3ccccc3)n2-c2ccccc2)s1	660.0*
CN(C)c1ccc(/C=N/N=C/c2ccccc2O)cc1	3.3
O=C(CCn1nnc2ccccc21)N/N=C\Cc1ccccc1	7.1
CCOc1ccccc1CN1CCN(S(C)(=O)=O)CC1	0.0
O=C(NCCc1nnc2ccc(NCc3ccc(Cl)cc3)nn12)c1ccccc1	5.6
COc1ccc(CCC(=O)NCCCNC(=O)CCc2ccc(OC)cc2)cc1	-2.8
SMILES	Insulin prom act
COc1ccc(-[n+]2c(C)cc(/C=C3\Sc4ccccc4N3C)cc2C)cc1	400.0*
CCCCCC(=O)N1CCCC(c2nc(-c3ccc(OC)cc3)no2)C1 (centres undefined)	77.1*
Cc1ccc(-c2nnn(CC(=O)N3CCCCC3)n2)o1	0.0
Cc1ccc(S(=O)(=O)N2CCN(Cc3ccsc3)CC2)cc1	0.0
Cn1c(Nn2cnnc2)nc2ccccc21	121.4*
CC(C)CC(=O)n1sc(NC(=O)c2ccccc2)nc1=O	7.4
Cc1ccccc1C(=O)NNC(=O)CSc1nnc(-c2ccncc2)n1-c1ccccc1	0.0
O=C(Cc1ccccc1)NN1C(=O)C2C3C=CC(C3)[C@@H]2C1=O (some centres undefined)	8.3
Cc1cc(Cl)cc(Cl)c1OCCOc1cccc2cccnc12	83.9*
Cc1ccc(N2CC(C(N)=O)CC2=O)cc1C (centres undefined)	542.9*
O=Cc1cn(CC(=O)N2CCOCC2)c2ccccc12	411.1*
N#C/C(=C/c1cn(CC(=O)O)c2ccccc12)c1ccc(F)cc1	-2.9
CC(=O)Nc1nnc(CCS(=O)(=O)c2ccc(C)c(C)c2)s1	-4.3
Nc1nncn1C(=O)CCCN1C(=O)c2ccccc2C1=O	268.8
CCOC(=O)CSc1ncnc2c1cnn2-c1ccccc1	121.4*
Cn1c(COc2ccccc2)nnc1SCc1nc2ccccc2[nH]1	-2.6
Cc1nc2sc3c(c2c(=O)n1N)CCC3	0.0
CCCNS(=O)(=O)c1cccc(C(=O)NC2CCCc3ccccc32)c1 (centres undefined)	4.3
O=C(CSc1nc(-c2ccc(F)cc2)cc(C(F)(F)F)n1)NCc1ccco1	9.1
Cc1cccc(N2C(S)=C(C#N)C(=O)NC23CCCCC3)c1	0.0
CCN(CC)c1ccc(/C=C2\C(=O)N(c3ccc([N+](=O)[O-])cc3)N=C2N2CCOCC2)cc1	347.4
Cn1c(=O)c2c(nc(Cl)n2CC(=O)N2CCCCC2)n(C)c1=O	0.0
O=C(CC1NCCc2ccccc21)Nc1ccccc1 (centres undefined)	7.3
COc1ccc(CCC(=O)NNC(=S)Nc2cccc(C(C)=O)c2)cc1	129.4
CN1/C(=C\C=C2/C(=O)Oc3ccccc3C2=O)C(C)(C)c2ccccc21	222.6*
SMILES	Insulin prom act
CCc1ccc(NC(=S)N2CCN(c3cccc(C(F)(F)F)c3)CC2)cc1	0.0
Cc1cccc(NC(=O)Cn2nnc3ccccc32)c1	7.1
CN(C)C(=O)Cn1c(SCC(=O)NC2CCCCC2)nc2ccccc21	-5.4
C=CCn1c(SCCN2CCCC2)nc2c([nH]c3ccccc32)c1=O	-7.7
C=CCn1c(COc2cccc3cccnc23)nnc1SCC(=O)O	0.0
CCc1nnc(NC(=O)CSc2nnc(Cc3ccccc3)n2-c2ccccc2)s1	-81.8
CC1CCN(C(=O)C2CCN(CC(C)c3ccccc3)CC2)CC1 (centres undefined)	368.4
Cc1cc(C(F)(F)F)nn1CC(=O)NCc1cccs1	-7.1
CCOc1ccc(NC(=O)c2nn(-c3ccc(OC)cc3OC)c(=O)c3ccccc23)cc1	-84.6
CC(C)(C)NC(=O)CSc1nncn1NCc1ccccc1	0.0
CC(=O)Nc1ccc(C(=O)OCC(=O)NC2CCCCCCC2)cc1	0.0
COc1cc2c(cc1NC(=O)CSCC(=O)O)oc1ccccc12	-7.1
COC(=O)c1c(NC(=O)c2nn(C)cc2Cl)sc2c1CCCC2	3.1
COCCNC(=O)COC(=O)/C=C/c1cnc2ccccc2n1	9.3
Fc1ccc(CSc2nncn2NCc2ccccc2)cc1	427.8*
CC(=O)N/C(=C/c1ccc2c(c1)OCO2)C(=O)NCCO	7.1
COCCNC(=O)CN(C(=O)CCC(=O)Nc1ccccn1)c1ccccc1F	6.7
COc1ccc([N+](=O)[O-])cc1NC(=O)CCN1CCN(CCO)CC1	-6.7
O=C(COC(=O)CC(c1ccccc1)c1ccccc1)Nc1c(F)cccc1F	-3.7
CCc1ccc(N(C(=O)c2csnn2)C(C(=O)NC(C)(C)C)c2cccnc2)cc1 (centres undefined)	-4.3
N#CC(Sc1ccccn1)c1ccc(Cl)cc1 (centres undefined)	-5.9
COc1cccc(C(C(=O)NC2CCCCC2)N(C(=O)c2ccccn2)c2cccnc2)c1 (centres undefined)	627.3*
O=C(Nc1cc2c(oc1=O)CCCC2=O)c1cccc(Cl)c1	-7.1
O=C(NC1CCCC1)C1CCN(c2cnccn2)CC1	5.3
O=C(NC1CCCCC1)c1cc([N+](=O)[O-])ccc1N1CCCCC1	8.3
SMILES	Insulin prom act
Cc1ccccc1-c1nc(Cc2ccc(Cl)cc2)no1	102.9*
CCCC(=O)NCn1nnc(-c2ccc(Cl)cc2)n1	488.2*[fluoresces]
Cc1nc2cc3nc(C(F)(F)F)[nH]c3cc2[nH]1	3.3
Cc1ccc(NC(=O)COc2ccc(CCO)cc2-n2nc3ccccc3n2)cc1C	-6.7
O=C(/C=C/c1ccccc1Cl)NCCc1ccc(F)cc1	2.6
Cc1ncc([N+](=O)[O-])n1CC(=O)NCc1ccccc1	-6.7
